Reference: ChEMBL document CHEMBL5360632, “Quinazolinone Compounds Have Potent Antiviral Activity against Zika and Dengue Virus” (J Med Chem, 2023)

Key:
[1] = test system: Zika virus; experiment: (§1) Antiviral activity against ZIKV FLR infected in Vero cells assessed as inhibition of viral replication by measuring reduction in cytopathic effect at 10 uM preincubated with compounds for 2 hrs followed by replacement with fresh media containing compounds and measured after 48 hrs by MTT assay relative to control; assay type: functional; details: time 50 hrs
Method in brief: (§2)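 Monolayers of 2 × 10^4 cells/well in DMEM with 2% FBS. Infected at 0.1 MOI together with compound for 2h. Wells washed with PBS, then fresh medium with compound added in duplicate and incubated 48h at 37 °C. Supernatant titred by end-point dilution: half-log dilutions on Vero monolayers in quadruplicate for 5–7 days, CPE by microscope then MTT. TCID50 compared with untreated; EC50 from dose-response fit of ≥2 independent experiments.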

[2] = test system: Zika virus; experiment: Antiviral activity against ZIKV FLR infected in mosquito C6/36 cells assessed as inhibition of viral replication pretreated with compounds for 2 hrs followed by replacement with fresh medium containing compound and measured after 48 hrs bt MTT assay; assay type: functional, organism-based; method in brief: as §2
[3] = test system: Zika virus; experiment: Antiviral activity against ZIKV FLR infected in Vero cells assessed as inhibition of viral replication by measuring reduction in cytopathic effect preincubated with compounds for 2 hrs followed by replacement with fresh media containing compounds and measured after 48 hrs by MTT assay; assay type: functional, organism-based; method in brief: as §2
[4] = test system: dengue virus type 2; experiment: Antiviral activity against Dengue virus serotype 2 K0049 infected in Vero cells assessed as inhibition of viral replication pretreated for 2 hrs followed by replacement with fresh medium containing compound and measured after 48 hrs by MTT assay; assay type: functional, organism-based; method in brief: as §2
[5] = test system: U-87 MG; experiment: Cytotoxicity against human U87 cells assessed as reduction in cell viability; assay type: toxicity, cell-based; details: u-87mg atcc
[6] = test system: Zika virus; experiment: as §1, with “1” for “10”; assay type: functional; details: time 50 hrs; method in brief: as §2
[7] = test system: Zika virus; experiment: Antiviral activity against ZIKV FLR infected in Vero cells assessed as reduction in number of viral RNA copies by qRT-PCR analysis; assay type: functional, organism-based; details: dose 0.3-10 µM
Method in brief: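 Viral RNA measured in cell supernatant after compound treatment. Copies/mL calculated from a standard curve.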

[8] = test system: Zika virus; experiment: Antiviral activity against ZIKV FLR infected in human U87 cells assessed as inhibition of viral replication pretreated with compounds for 2 hrs followed by replacement with fresh medium containing compound and measured after 48 hrs by MTT assay; assay type: functional, organism-based; details: U-87 MG; method in brief: as §2
[9] = test system: Vero; experiment: Cytotoxicity against African green monkey Vero cells at 10 uM; assay type: toxicity, cell-based; details: chlorocebus sabaeus
Method in brief: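 Vero monolayers in 96-well plates, treated with compound at 10 μM in duplicate for 72 h during the phenotypic anti-ZIKV screen (0.1 MOI ZIKV FLR strain). An MTT assay optionally quantified viable cells.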

[10] = test system: Zika virus; experiment: Antiviral activity against ZIKV FLR infected in Vero cells assessed as inhibition of viral replication by measuring log reduction in cytopathic effect at 10 uM preincubated with compounds for 2 hrs followed by replacement with fresh media containing compounds and measured after 48 hrs by MTT assay; assay type: functional; details: time 50 hrs; method in brief: as §2
[11] = test system: Zika virus; experiment: Antiviral activity against ZIKV FLR infected in Vero cells assessed as inhibition of viral replication by measuring log reduction in cytopathic effect at 1 uM preincubated with compounds for 2 hrs followed by replacement with fresh media containing compounds and measured after 48 hrs by MTT assay; assay type: functional; details: time 50 hrs; method in brief: as §2

Compound	inhibition at 10 µM [1] [%]	also measured
CC(C)(C)c1cccc(-n2c(/C=C/c3ccc4ccccc4c3)nc3ccccc3c2=O)c1	68.4	
COc1cccc(/C=C/c2nc3ccc(N4CCCCC4)cc3c(=O)n2-c2cccc(C(C)(C)C)c2)n1	99.9	EC50 [2]: 0.75 µM; EC50 [3]: 0.9 µM; EC50 [4]: 0.16 µM; CC50 [5]: > 20 µM; inhibition at 1 µM [6]: 90%; Activity [7]: Dose-Dependent Effect; EC50 [8]: 0.82 µM
CC(C)(C)c1cccc(-n2c(/C=C/c3cncnc3)nc3ccccc3c2=O)c1	68.4	
Cc1ccccc1-n1c(/C=C/c2cccnc2)nc2ccccc2c1=O	0	
COc1cccc(/C=C/c2nc3ccc(N4CCC(N5CCOCC5)CC4)cc3c(=O)n2-c2cccc(C(F)(F)F)c2)n1	68.4	
COc1cccc(/C=C/c2nc3ccc(C4=CCOCC4)cc3c(=O)n2-c2cccc(C(C)(C)C)c2)n1	96.8	
COc1cccc(/C=C/c2nc3ccc(OC)cc3c(=O)n2-c2cccc(C(C)(C)C)c2)c1	0	
CC(C)(C)c1cccc(-n2c(/C=C/c3ccc(C(F)(F)F)nc3)nc3ccc(N4CCCCC4)cc3c2=O)c1	90	
COc1cccc(/C=C/c2nc3ccc(-c4ccc(N5CCCC5)cc4)cc3c(=O)n2-c2cccc(C(C)(C)C)c2)n1	96.8	
NCc1ccc(-c2ncc(OCC3CCNCC3)nc2-c2ccc(-c3ccoc3)cc2)cc1		inhibition at 1 µM [6]: 68%
COc1cccc(/C=C/c2nc3ccc(-c4ccncc4)cc3c(=O)n2-c2cccc(C(C)(C)C)c2)n1	0	
CC(C)(C)c1cccc(-n2c(/C=C/c3ccncc3)nc3ccc(N4CCCCC4)cc3c2=O)c1	68.4	
COc1cccc(/C=C/c2nc3ccc(-c4ccc(F)cc4)cc3c(=O)n2-c2cccc(C(C)(C)C)c2)n1	99	
CC(C)(C)c1cccc(-n2c(/C=C/c3ccc4ccccc4c3)nc3ccc(N4CCCCC4)cc3c2=O)c1	99.7	
O=c1c2ccccc2nc(/C=C/c2cccnc2)n1-c1ccccc1	0	
COc1cccc(/C=C/c2nc3ccc(N4CCN(C)CC4)cc3c(=O)n2-c2cccc(C(C)(C)C)c2)n1		Activity [9]: Toxic
COc1cccc(/C=C/c2nc3ccc(N4CCCC4)cc3c(=O)n2-c2cccc(C(C)(C)C)c2)n1	68.4	
COc1cccc(/C=C/c2nc3ccccc3c(=O)n2-c2cccc(C(C)(C)C)c2)n1	0	
COc1cccc(/C=C/c2nc3ccc(-c4ccc(N(C)C)cc4)cc3c(=O)n2-c2cccc(C(C)(C)C)c2)n1	96.8	
COc1cccc(/C=C/c2nc3ccc(N4CCNCC4)cc3c(=O)n2-c2cccc(C(C)(C)C)c2)n1		Activity [9]: Toxic
COc1cccc(/C=C/c2nc3ccc(N4CCCCC4)cc3c(=O)n2-c2cccc(C(C)(C)C)c2)c1	99.9	inhibition at 1 µM [6]: 68.4%
COc1ccc2nc(/C=C/c3cccc(OC)n3)n(-c3cccc(C(C)(C)C)c3)c(=O)c2c1	0	
COc1cccc(/C=C/c2nc3ccc(N4CCOCC4)cc3c(=O)n2-c2cccc(C)c2)n1	90	
COc1cccc(/C=C/c2nc3ccc(N4CCCCC4)cc3c(=O)n2-c2cccc(C)c2)n1	99.9	inhibition at 1 µM [6]: 0%
COc1cccc(/C=C/c2nc3ccc(N4CCCCC4)cc3c(=O)n2-c2cccc(C(F)(F)F)c2)n1	99	
CCN(CC)CCCC(C)Nc1ccnc2cc(Cl)ccc12 (configuration not stated) [CHLOROQUINE]	90	
COc1cccc(-n2c(/C=C/c3cccc(OC)n3)nc3ccc(N4CCC(N5CCOCC5)CC4)cc3c2=O)c1	99.9	inhibition at 1 µM [6]: 68.4%

Compound	inhibition at 10 µM [1] [%]	also measured
COc1cccc(/C=C/c2nc3ccc(N4CCN(C(=O)OC(C)(C)C)CC4)cc3c(=O)n2-c2cccc(C(C)(C)C)c2)c1	99	
COc1ncccc1/C=C/c1nc2ccccc2c(=O)n1-c1cccc(C(C)(C)C)c1	68.4	log(activity) [10]: 0.5
COc1cccc(/C=C/c2nc3ccc(N4CCC(N5CCOCC5)CC4)cc3c(=O)n2-c2cccc(C(C)(C)C)c2)n1	99.9	inhibition at 1 µM [6]: 90%
COc1cccc(/C=C/c2nc3ccc(N4CCN(C(=O)OC(C)(C)C)CC4)cc3c(=O)n2-c2cccc(C(C)(C)C)c2)n1	99	
CC(C)(C)c1cccc(-n2c(/C=C/c3cccnc3)nc3ccccc3c2=O)c1	0	
CC(C)(C)c1cccc(-n2c(/C=C/c3ccccc3)nc3ccccc3c2=O)c1	0	
CC(C)(C)c1ccc(-n2c(/C=C/c3cncc(Br)c3)nc3ccccc3c2=O)cc1	0	
CC(C)(C)c1ccc(-n2c(/C=C/c3cccnc3)nc3ccccc3c2=O)cc1	0	
COc1cccc(-n2c(/C=C/c3cccc(OC)n3)nc3ccc(N4CCCCC4)cc3c2=O)c1	99.9	EC50 [2]: 0.77 µM; EC50 [3]: 0.21 µM; EC50 [4]: 0.56 µM; CC50 [5]: > 20 µM; inhibition at 1 µM [6]: 90%; EC50 [8]: 0.69 µM
COc1ccccc1/C=C/c1nc2ccccc2c(=O)n1-c1cccc(C(C)(C)C)c1	0	
COc1cccc(/C=C/c2nc3ccccc3c(=O)n2-c2cccc(C(C)(C)C)c2)c1	0	
COc1cccc(CCc2nc3ccc(N4CCOCC4)cc3c(=O)n2-c2cccc(C(C)(C)C)c2)n1	0	
CCN(CC)c1ccc2nc(/C=C/c3cccc(OC)n3)n(-c3cccc(C(C)(C)C)c3)c(=O)c2c1	99.9	log(activity) [11]: 0.5; inhibition at 1 µM [6]: 68.4%; log(activity) [10]: 3
COc1cccc(-n2c(/C=C/c3cccnc3)nc3ccccc3c2=O)c1	68.4	log(activity) [10]: 0.5
COc1cccc(/C=C/c2nc3ccc(N4CCOCC4)cc3c(=O)n2-c2cccc(C(F)(F)F)c2)n1	0	
COc1cc(/C=C/c2nc3ccc(N4CCN(C)CC4)cc3c(=O)n2-c2cccc(C(C)(C)C)c2)cc(OC)c1		Activity [9]: Toxic
COc1cccc(/C=C/c2nc3ccc(Cl)cc3c(=O)n2-c2cccc(C(C)(C)C)c2)n1	0	
CC(C)(C)c1cccc(-n2c(/C=C/c3ccncc3)nc3ccccc3c2=O)c1	68.4	
CC(C)(C)c1cccc(-n2c(/C=C/c3ccc(C(F)(F)F)cc3)nc3ccccc3c2=O)c1	90	
CC(C)(C)c1ccc(-n2c(/C=C/c3cncnc3)nc3ccccc3c2=O)cc1	0	
COc1cccc(/C=C/c2nc3ccc(N4CCC(N5CCOCC5)CC4)cc3c(=O)n2-c2cccc(C)c2)n1	99.9	inhibition at 1 µM [6]: 0%
COc1cccc(-n2c(/C=C/c3cccc(OC)n3)nc3ccc(N4CCOCC4)cc3c2=O)c1	99	
COc1cccc(-c2ccc3nc(/C=C/c4cccc(OC)n4)n(-c4cccc(C(C)(C)C)c4)c(=O)c3c2)c1	0	
CC(C)(C)c1cccc(-n2c(/C=C/c3ccc(C(F)(F)F)nc3)nc3ccccc3c2=O)c1	90	log(activity) [10]: 0.5
COc1cccc(CCc2nc3ccc(N4CCCCC4)cc3c(=O)n2-c2cccc(C(C)(C)C)c2)n1	0	
Cc1cccc(-n2c(/C=C/c3cccnc3)nc3ccccc3c2=O)c1	0	
